Assay results: ChEMBL document CHEMBL1944546, “Structure-activity relationships of novel alkylides: 3-O-arylalkyl clarithromycin derivatives with improved antibacterial activities” (2012)
Values after ≈ are worked out from the molar mass of the structure shown.

Assays:
Streptococcus pneumoniae [1] = assay: Antibacterial activity against erythromycin-susceptible Streptococcus pneumoniae ATCC 49619 by broth microdilution method; format: functional
Procedure, shortened: (§1)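 MIC read by broth microdilution following CLSI (2010) guidance. The clinical isolates were identified by 16S rDNA sequencing and labelled by genotype and phenotype. S. aureus ATCC 29213 and S. pneumoniae ATCC 49619 were the control strains. Azithromycin, clarithromycin and 3-OH-clarithromycin were run as reference compounds.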

Streptococcus pneumoniae [2] = assay: Antibacterial activity against penicillin-, constitutive MLS-resistant Streptococcus pneumoniae PU 11 by broth microdilution method; format: functional
Procedure, shortened: (§2)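 MIC by broth microdilution following CLSI (2010) recommendations, using clinical isolates identified by 16S rDNA sequencing and labelled by genotype and phenotype. S. aureus ATCC 29213 and S. pneumoniae ATCC 49619 were run as control strains, and azithromycin, clarithromycin and 3-OH-clarithromycin were tested as reference agents.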

Streptococcus pneumoniae [3] = assay: Antibacterial activity against efflux,penicillin-susceptible Streptococcus pneumoniae PU 09 by broth microdilution method; format: functional; procedure, shortened: as §1
Streptococcus pneumoniae [4] = assay: Antibacterial activity against penicillin-susceptible, constitutive MLS-resistant Streptococcus pneumoniae PU 27 by broth microdilution method; format: functional; procedure, shortened: as §2
[5] = test system: Streptococcus dysgalactiae; assay: Antibacterial activity against efflux, erythromycin-resistant Streptococcus dysgalactiae A 1 by broth microdilution method; format: functional; procedure, shortened: as §2
Streptococcus pyogenes [6] = assay: Antibacterial activity against constitutive MLS-resistant Streptococcus pyogenes A 2 by broth microdilution method; format: functional; procedure, shortened: as §2
Streptococcus pyogenes [7] = assay: Antibacterial activity against erythromycin-susceptible Streptococcus pyogenes A 3 by broth microdilution method; format: functional; procedure, shortened: as §1
Staphylococcus aureus [8] = assay: Antibacterial activity against erythromycin-susceptible Staphylococcus aureus ATCC 29213 by broth microdilution method; format: functional; procedure, shortened: as §1
Staphylococcus aureus [9] = assay: Antibacterial activity against methicillin-, constitutive MLS-resistant […] by broth microdilution method; format: functional; procedure, shortened: as §2
Staphylococcus aureus [10] = assay: Antibacterial activity against methicillin-susceptible, inducible MLS-resistant Staphylococcus aureus PU 64 by broth microdilution method; format: functional; procedure, shortened: as §2
[11] = test system: Staphylococcus haemolyticus; assay: Antibacterial activity against methicillin-resistant, coagulase-negative, constitutive MLS-resistant Staphylococcus haemolyticus PU 19 by broth microdilution method; format: functional; procedure, shortened: as §2
[12] = test system: Staphylococcus epidermidis; assay: Antibacterial activity against methicillin-susceptible, inducible MLS-resistant Staphylococcus epidermidis E1 by broth microdilution method; format: functional; procedure, shortened: as §2
[13] = test system: Staphylococcus epidermidis; assay: Antibacterial activity against methicillin-resistant, constitutive MLS-resistant Staphylococcus epidermidis E2 by broth microdilution method; format: functional; procedure, shortened: as §2
Staphylococcus hominis [14] = assay: Antibacterial activity against methicillin-resistant, coagulase-negative, inducible MLS-resistant Staphylococcus hominis E3 by broth microdilution method; format: functional; procedure, shortened: as §2
Staphylococcus aureus [15] = assay: Antibacterial activity against methicillin-, inducible MLS-resistant Staphylococcus aureus PU 32 by broth microdilution method
Staphylococcus aureus [16] = assay: Antibacterial activity against methicillin-, inducible MLS-resistant […] by broth microdilution method; format: functional; procedure, shortened: as §2
[17] = test system: Staphylococcus epidermidis; assay: Ratio of MIC for clarithromycin to compound for methicillin-susceptible, inducible MLS-resistant Staphylococcus epidermidis E1 by broth microdilution method; format: functional
[18] = test system: Staphylococcus epidermidis; assay: Ratio of MIC for azithromycin to compound for methicillin-susceptible, inducible MLS-resistant Staphylococcus epidermidis E1 by broth microdilution method; format: functional
Streptococcus pneumoniae [19] = assay: Ratio of MIC for clarithromycin to compound for efflux,penicillin-susceptible Streptococcus pneumoniae PU 09 by broth microdilution method; format: functional
Procedure, shortened: (§3)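 MICs of the test compounds and of the reference macrolides (azithromycin, clarithromycin) were determined side by side by broth microdilution following CLSI (2010). The clinical isolates were identified by 16S rDNA sequencing and labelled by genotype and phenotype. S. aureus ATCC 29213 and S. pneumoniae ATCC 49619 served as control strains.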

Streptococcus pneumoniae [20] = assay: Ratio of MIC for azithromycin to compound for efflux,penicillin-susceptible Streptococcus pneumoniae PU 09 by broth microdilution method; format: functional; procedure, shortened: as §3
[21] = test system: Streptococcus dysgalactiae; assay: Ratio of MIC for clarithromycin to compound for efflux, erythromycin-resistant Streptococcus dysgalactiae A 1 by broth microdilution method; format: functional; procedure, shortened: as §3
[22] = test system: Streptococcus dysgalactiae; assay: Ratio of MIC for azithromycin to compound for efflux, erythromycin-resistant Streptococcus dysgalactiae A 1 by broth microdilution method; format: functional; procedure, shortened: as §3
Staphylococcus hominis [23] = assay: Ratio of MIC for clarithromycin to compound for methicillin-resistant, coagulase-negative, inducible MLS-resistant Staphylococcus hominis E3 by broth microdilution method; format: functional; procedure, shortened: as §3
Staphylococcus hominis [24] = assay: Ratio of MIC for azithromycin to compound for methicillin-resistant, coagulase-negative, inducible MLS-resistant Staphylococcus hominis E3 by broth microdilution method; format: functional; procedure, shortened: as §3

Structure (SMILES)	MIC (Streptococcus pneumoniae [1])	MIC (Streptococcus pneumoniae [2])	MIC (Streptococcus pneumoniae [3])	MIC (Streptococcus pneumoniae [4])	MIC [5]	MIC (Streptococcus pyogenes [6])	MIC (Streptococcus pyogenes [7])	MIC (Staphylococcus aureus [8])	MIC (Staphylococcus aureus [9])	MIC (Staphylococcus aureus [10])	MIC [11]	MIC [12]	MIC [13]	MIC (Staphylococcus hominis [14])	MIC (Staphylococcus aureus [15])	further results
CC[C@H]1OC(=O)[C@H](C)[C@@H](OC/C=C/c2cncnc2)[C@H](C)[C@@H](O[C@@H]2O[C@H](C)C[C@H](N(C)C)[C@H]2O)[C@](C)(OC)C[C@@H](C)C(=O)[C@H](C)[C@@H](O)[C@]1(C)O	8 µg/mL (≈ 11.3 µM)	128 µg/mL (≈ 181 µM)	16 µg/mL (≈ 22.6 µM)	128 µg/mL (≈ 181 µM)	16 µg/mL (≈ 22.6 µM)	> 256 µg/mL	8 µg/mL (≈ 11.3 µM)	> 256 µg/mL	> 256 µg/mL	> 256 µg/mL	> 256 µg/mL	> 256 µg/mL	> 256 µg/mL	> 256 µg/mL	> 256 µg/mL	
CC[C@H]1OC(=O)[C@H](C)[C@@H](OC/C=C/c2cncnc2)[C@H](C)[C@@H](O[C@@H]2O[C@H](C)C[C@H](N(C)C)[C@H]2O)[C@](C)(OC)C[C@@H](C)/C(=N\O)[C@H](C)[C@@H](O)[C@]1(C)O	16 µg/mL (≈ 22.1 µM)	> 256 µg/mL	32 µg/mL (≈ 44.3 µM)	128 µg/mL (≈ 177 µM)	16 µg/mL (≈ 22.1 µM)	> 256 µg/mL	8 µg/mL (≈ 11.1 µM)	> 256 µg/mL	> 256 µg/mL	> 256 µg/mL	> 256 µg/mL	> 256 µg/mL	> 256 µg/mL	> 256 µg/mL	> 256 µg/mL	
CC[C@H]1OC(=O)[C@H](C)[C@@H](O/C=C\Cc2cncnc2)[C@H](C)[C@@H](O[C@@H]2O[C@H](C)C[C@H](N(C)C)[C@H]2O)[C@](C)(OC)C[C@@H](C)/C(=N\O)[C@H](C)[C@H]2OC(=O)O[C@@]21C	0.032 µg/mL (≈ 0.0427 µM)	> 256 µg/mL	0.125 µg/mL (≈ 0.167 µM)	1 µg/mL (≈ 1.34 µM)	0.125 µg/mL (≈ 0.167 µM)	> 256 µg/mL	0.016 µg/mL (≈ 0.0214 µM)	0.5 µg/mL (≈ 0.668 µM)	> 256 µg/mL	0.25 µg/mL (≈ 0.334 µM)	> 256 µg/mL	0.25 µg/mL (≈ 0.334 µM)	> 256 µg/mL	0.25 µg/mL (≈ 0.334 µM)		MIC (Staphylococcus aureus [16]): 0.25 µg/mL (≈ 0.334 µM); Ratio [17]: 1024; Ratio [18]: 1024; Ratio (Streptococcus pneumoniae [19]): 32; Ratio (Streptococcus pneumoniae [20]): 32; Ratio [21]: 32; Ratio [22]: 32; Ratio (Staphylococcus hominis [23]): 1024; Ratio (Staphylococcus hominis [24]): 1024
CC[C@H]1OC(=O)[C@H](C)[C@@H](O[C@H]2C[C@@](C)(OC)[C@@H](O)[C@H](C)O2)[C@H](C)[C@@H](O[C@@H]2O[C@H](C)C[C@H](N(C)C)[C@H]2O)[C@](C)(O)C[C@@H](C)CN(C)[C@H](C)[C@@H](O)[C@]1(C)O [AZITHROMYCIN]	0.25 µg/mL (≈ 0.334 µM)	> 256 µg/mL	8 µg/mL (≈ 10.7 µM)	64 µg/mL (≈ 85.4 µM)	32 µg/mL (≈ 42.7 µM)	> 256 µg/mL	0.125 µg/mL (≈ 0.167 µM)	1 µg/mL (≈ 1.34 µM)	> 256 µg/mL	8 µg/mL (≈ 10.7 µM)	> 256 µg/mL	> 256 µg/mL	> 256 µg/mL	> 256 µg/mL	8 µg/mL (≈ 10.7 µM)	
